Measurements as given in ChEMBL document CHEMBL4130446, “Environmentally Friendly Procedure Based on Supercritical Fluid Chromatography and Tandem Mass Spectrometry Molecular Networking for the Discovery of Potent Antiviral Compounds from Euphorbia semiperfoliata” (J Nat Prod, 2017).

Experiments:
[1] = Selectivity index, ratio of CC50 for human MT2 cells to EC50 for HIV NL4.3 harboring renilla luciferase infected in human MT2 cells; type: toxicity, cell-based; conditions: read-out: Ratio CC50/EC50
Summary of the method: (§1)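 Selectivity index is CC50 divided by EC50: Vero CC50 over CHIKV EC50, or MT-2 CC50 over NL4.3-Ren EC50 (HIV). Inputs are in μM unless stated otherwise.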

Chikungunya virus = test: Antiviral activity against Chikungunya virus Indian ocean strain 899 infected in African green monkey Vero cells assessed as reduction in virus-induced cytopathic effect by MTS assay; type: functional, organism-based; conditions: Indian ocean 899, Vero
[2] = system: Human immunodeficiency virus; test: Antiviral activity against HIV NL4.3 harboring renilla luciferase infected in human MT2 cells pretreated for 2 hrs followed by viral infection measured after 48 to 96 hrs post infection by luciferase reporter gene assay; type: functional, organism-based; conditions: Human immunodeficiency virus 1, NL4.3, MT2
Summary of the method: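 Recombinant NL4.3-Ren virus assay in MT-2 cells. EC50 is given in μM unless stated otherwise.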

[3] = Selectivity index, ratio of CC50 for African green monkey Vero cells to EC50 for Chikungunya virus Indian ocean strain 899 infected in African green monkey Vero cells; type: toxicity; conditions: read-out: Ratio CC50/EC50; summary of the method: as §1
[4] = Cytotoxicity against human MT2 cells by Celltiter-Glo assay; type: cell-based
[5] = Cytotoxicity against African green monkey Vero cells assessed as morphological changes by microscopic method; type: cell-based; conditions: chlorocebus sabaeus

| Structure (SMILES) | selectivity ratio [1] | EC50 (Chikungunya virus) [µM] | EC50 [2] [µM] | selectivity ratio [3] | CC50 [4] [µM] | CC50 [5] [µM] |
| --- | --- | --- | --- | --- | --- | --- |
| C/C=C(\C)C(=O)O[C@@H]1[C@@H](C)[C@]2(O)[C@@H]3C=C(C)C(=O)[C@@H]3CC(CO)=C[C@H]2[C@@H]2C(C)(C)[C@]12OC(=O)C(C)C | > 12 | 17 | 4.19 | 7 | > 50 | 116 |
| C/C=C(\C)C(=O)O[C@@H]1[C@@H](C)[C@]2(O)[C@@H]3C=C(C)C(=O)[C@H]3CC(CO)=C[C@H]2[C@@H]2C(C)(C)[C@]12OC(=O)C(C)C | > 3920 | 1 | 0.013 | 25 | > 50 | 20 |
| C/C=C(\C)C(=O)O[C@@H]1[C@@H](C)[C@]2(O)[C@@H]3C=C(C)C(=O)[C@H]3CC(C)=C[C@H]2[C@@H]2C(C)(C)[C@]12OC(=O)C(C)C | – | – | – | – | > 50 | 154 |
| C=C1[C@H](OC(C)=O)[C@@H](OC(C)=O)[C@@H](OC(C)=O)C(C)(C)/C=C/[C@@H](C)C(=O)[C@@]2(OC(C)=O)C[C@@](C)(OC(C)=O)[C@H](OC(C)=O)[C@@H]2[C@H]1OC(C)=O | – | 13.8 | – | > 10 | – | > 144 |
| CC(=O)O[C@@H]1[C@@H](C)[C@]2(O)[C@@H]3C=C(C)C(=O)[C@H]3CC(CO)=C[C@H]2[C@@H]2C(C)(C)[C@]12OC(=O)C(C)C | > 919 | 0.44 | 0.054 | 390 | > 50 | 172 |
| C=C1[C@H](OC(C)=O)[C@@H](O)[C@@H](OC(C)=O)C(C)(C)/C=C/[C@@H](C)C(=O)[C@@]2(OC(C)=O)C[C@@](C)(OC(C)=O)[C@H](OC(C)=O)[C@@H]2[C@H]1OC(C)=O | – | > 153 | – | – | – | – |
| CCCCCCCCCCCCCC(=O)O[C@@H]1[C@@H](C)[C@@]2(O)[C@@H](C=C(CO)C[C@]3(O)C(=O)C(C)=C[C@@H]23)[C@@H]2C(C)(C)[C@]12OC(C)=O [PHORBOL MYRISTATE ACETATE] | – | – | – | 1960 | – | – |
| CC(=O)O[C@@]12C[C@@H](C)[C@@]3(O)[C@@H](C=C(CO)C[C@]4(O)C(=O)C(C)=C[C@@H]34)[C@@H]1C2(C)C [PROSTRATIN] | > 22 | – | 0.226 | 30 | > 50 | – |
